# Screens: PubChem, several laboratories
# Compounds with a hit are over-represented: about 5.1% of the library has one in this group of screens.
# STAT1 inh = inhibitors of IFN-gamma induced STAT1 signaling; inhibition, % at 5.5 µM; actives 0.35% (n = 200,000); NIH 3T3 STAT1-luciferase reporter, luminescence;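 active = inhibition above a set limit, the mean inhibition across all tested compounds plus 3 SD, cut at about 34% in these data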;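 note: 0% = IFN-gamma with DMSO and 100% = IFN-gamma with 300 µM nifuroxazide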
# STAT3 act = STAT3 signaling activation; U3A cells, IL-6 STAT3-luciferase reporter, luminescence; 100% = signal with IL-6 EC80 alone; activation (% of control), % at 5.6 µM; actives 0.91% (n = 190,000); AID 871;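 active = activation above the screen-wide mean of compound activation plus 3 SD, cut at about 130% in these data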;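 note: 0% = background luminescence of wells with medium and substrate only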
#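 Material: human STAT1-deficient U3A cells with stable STAT3-luciferase reporter / Probe or stimulus: IL-6 stimulus at 33 ng/mL final / Schedule: 1 h compound pre-exposure, 6 h IL-6 stimulation, 37 °C / Technique: luminescence / Read-out basis: percent of IL-6-only median luminescence / Control set: IL-6-only high control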
# NF-kB expr up = compounds increasing NF-kB expression in human neuronal cells. NF-kB reporter expression; active compounds read high. fold change at 12.5 µM. actives 1.6% (n = 190,000). AID 1239; in the data active = fold change above about 3.3
# STAT1 activator = increases IFN-gamma driven STAT1 reporter signal; actives 2.6% (n = 200,000); activation (% of control), % at 5.5 µM; NIH 3T3 STAT1-luciferase reporter, luminescence; 100% = IFN-gamma alone, no compound;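 active = activation above the screen-wide mean activation plus 3 SD, cut at about 130% in these data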;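 note: raw ratio to IFN-gamma control signal so 100% means no change and 0% no light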
# APP 5'UTR act = activates APP 5'UTR luciferase reporter | SH-SY5Y APP 5'UTR luciferase reporter, luminescence; zero percent = DMSO vehicle wells | activation, % at 2 µM | actives 1% (n = 190,000) | AID 1276;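 active = activation above a set limit, based on mean plus 3 SD of controls, cut at about 140% in these data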
# STAT3 blocker = STAT3 signaling inhibition. actives 0.89% (n = 190,000). AID 862. U3A cells, IL-6 STAT3-luciferase reporter, luminescence; host cell line lacks STAT1. inhibition, % at 5.5 µM;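 active = inhibition above the mean inhibition across all screened compounds plus 3 SD, cut at about 44% in these data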;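 note: 0% = DMSO only wells and 100% = 100 µM nifuroxazide control wells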
# Numbers without * were called inactive; . = no result shown.
SMILES,STAT1 inh,STAT3 act,NF-kB expr up,STAT1 activator,APP 5'UTR act,STAT3 blocker
N#CC1=C(N)Oc2c(oc(CO)cc2=O)C1c1ccsc1 (centres undefined),-4,104,0.82,104,8,-6
CCCC(=O)c1ccc(N2CCCCC2)c(F)c1,-34,102,1.8,130*,51,5
O=S(=O)(c1ccc2c(c1)OCCO2)N1CCN(c2ncnc3sccc23)CC1,38*,51,0.78,65,1,61*
COc1ccc(OC(=O)c2cnn(-c3ccccc3)c2C)cc1,-55,97,5.9*,150*,106,4
Clc1cccc(Cl)c1CSc1cc2c(nn1)-c1ccccc1CC2,-11,95,1.3,110,-4,7
Cc1ccc(NC(=O)CNC(=O)c2cccs2)cc1S(=O)(=O)Nc1ccc(Cl)cc1,-4,106,0.95,104,1,-10
FC(F)C(F)(F)C(F)(F)C(F)(F)c1cc(-c2ccccc2)n[nH]1,-27,99,5.1*,126,25,7
CCOC(=O)Nc1ccc(NC(=O)c2ccccc2F)cc1,-21,99,1.8,119,47,1
Cc1ccc(CC(NC(=O)c2ccccc2)C(=O)NCC(=O)O)cc1 (centres undefined),-3,97,1.2,103,-17,4
Cc1ccc(C)c2[nH]c(=O)c(C(c3nnnn3C(C)(C)C)N3CC=C(c4ccc(F)cc4)CC3)cc12 (centres undefined),35*,106,0.88,69,0,-10
O=C(c1ccc(Cl)s1)N1CCc2ccccc21,-56,112,3.3,144*,121,-13
CC(C)CNC(=O)COC(=O)Cc1ccc(Cl)cc1,0,99,1.2,97,2,6
CCc1ccc(S(=O)(=O)c2n[nH]n3c2nc(=O)c2ccccc23)cc1,-2,100,1,101,4,3
CCCCOc1ccc(-c2cc(C(=O)NNC(=S)NCC)c3ccccc3n2)cc1,59*,28,4.1*,45,154*,87*
CC1=NN(c2ccccc2)C(=O)/C1=C/c1cccs1,2,125,1,98,1,-25
CC(C)CCN(CC(=O)NC(C)(C)C)C(=O)C(=O)Nc1ccc2c(c1)OCCO2,0,99,0.93,100,29,6
O=C(CSc1nnc(SCc2ccccc2)s1)N/N=C/c1c[nH]c2ccccc12,1,90,1.1,98,-6,22
N#Cc1c(Cl)nsc1NC(=O)c1ccccc1,55*,56,0.56,49,-2,56*
COc1ccc(-n2c(-c3ccc(Br)cc3)nc(=S)c3c2CCCC3)cc1,-7,103,0.89,106,-8,-4
Oc1ccc(Br)cc1/C=N/N1CCCCC1,-11,92,4*,110,54,7
O=C(NC1CCCC1)c1cccc(Oc2ccccc2)c1,-6,112,1.2,104,11,0
O=C(c1ccc(Cl)c(Cl)c1)c1cnc(Nc2ccccc2)s1,6,96,1.2,95,1,12
O=C(NC12CC3CC(CC(C3)C1)C2)N1CCN(C(=O)c2ccco2)CC1,-13,108,1.1,108,12,-4
CC(Sc1nnc(NC2CCCCC2)s1)C(=O)Nc1ccc2c(c1)C(=O)c1ccccc1C2=O (centres undefined),-47,98,1.2,142*,32,0
CCOC(=O)CSc1nc(-c2ccccc2)ns1,-3,86,1.2,102,-3,23
Clc1ccc(C2=Nc3cc(Cl)ccc3OC2)cc1,-41,106,3.4*,135*,61,4
Cc1ccc(NC(=O)c2cc(-c3cccs3)on2)cc1C,-52,100,2.2,146*,5,9
COc1ccc(NC(=S)Nc2ccc(N)c([N+](=O)[O-])c2)cc1,-15,122,3.3*,114,-32,-18
Cc1cccc(-c2c(O)cc(=O)[nH]c2Cl)c1,0,101,5.9*,99,11,3
